In the library only some 3% were active in any assay of this set; here they are far more common.
Rad51 HR inh – Rad51 (human) homologous recombination inhibition; hRad51 DNA strand exchange, fluorescence dequenching; inhibition, % at 10 µM; 0.085% of 200,000 active;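 active = inhibition above 40% at the single screening dose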
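Assay system: Human Rad51 nucleoprotein filaments preassembled on unlabelled ssDNA | Reagent: Donor/quencher-labelled 47-bp dsDNA substrate | Doses: One concentration, 10 µM final | Times: 37 °C 15-min filament assembly, 30-min compound preincubation, 15-min exchange | Technique: Fluorescein emission 520 nm, excitation 485 nm | Benchmarks: Plate control and blank wells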
KCC2 mod – modulators of human KCC2 chloride dependent transport; 2.2% of 190,000 active; KCC2 cells, thallium flux FluoZin-2 fluorescence; B-score of Tl+ flux slope (higher = more flux/activation; lower = inhibition) at 10 µM;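 active = thallium flux slope and its plate-corrected score both differing from the plate sample mean at a set confidence after two filtering rounds, in either direction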;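 also: slope of fluorescence scaled to starting intensity during 10 to 20 s after thallium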
PKD1 kinase inh – blocks activity of human protein kinase D1; Q15139; PKD1 kinase fluorescence polarization assay; inhibition, % (no concentration beside the values); 0.056% of 200,000 active; in the data active = inhibition above about 50%
ROMK mod – modulators of human ROMK potassium channel | B-score at 10 µM | Tet-inducible ROMK, thallium flux fluorescence; actives lie on both sides | P48048 | 2% of 130,000 active;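 active = signal ratio slope over the read window, or its plate-corrected B-score, at least 3 SD from the plate mean, either direction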;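 also: B-score of the F/F0 ratio slope over 7 to 12 s after thallium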
Target sequence (P48048 whole entry, looked up): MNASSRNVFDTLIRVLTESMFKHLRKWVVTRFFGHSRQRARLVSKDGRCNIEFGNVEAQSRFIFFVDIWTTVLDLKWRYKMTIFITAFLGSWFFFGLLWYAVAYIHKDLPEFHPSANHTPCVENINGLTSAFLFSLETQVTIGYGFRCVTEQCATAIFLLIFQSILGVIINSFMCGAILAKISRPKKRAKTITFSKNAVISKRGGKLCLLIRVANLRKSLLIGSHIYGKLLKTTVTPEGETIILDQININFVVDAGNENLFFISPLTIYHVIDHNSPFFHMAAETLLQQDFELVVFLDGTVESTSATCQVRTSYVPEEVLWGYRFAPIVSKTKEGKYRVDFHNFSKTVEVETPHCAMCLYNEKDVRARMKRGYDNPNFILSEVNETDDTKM
ROMK hit retest – human ROMK channel modulation, retest confirmation; shares compounds with ROMK mod; ROMK thallium flux, fluorescence ratio; stronger effect = lower value; normalized thallium flux (F/F0 slope) at 10 µM; 54% of 3,000 active; AID 1917;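 active = Flux at 10 µM at least 3 SD below or above vehicle control mean in one or both replicates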
Each line names hits and unclear results; the compound was inactive in the other large screens (follow-up assays come after a bar, where shown).

CCN(CC)C(=O)Cn1c(=O)c2ccccc2n2c(=S)sc(-c3cccc(C)c3)c12	none (no result: ROMK mod) | ROMK hit retest 0.049
COc1ccc(C(=O)C2CCCN(Cc3ccc4nonc4c3)C2)c(OC)c1 (stereo not given)	none (no result: KCC2 mod)
COc1cccc(/C=C/C(=O)OCC(=O)Nc2ccc(Cl)cn2)c1	none
COCC(=O)O[C@]1(CCN(C)CCCc2nc3ccccc3[nH]2)CCc2cc(F)ccc2[C@@H]1C(C)C	none (no result: PKD1 kinase inh, ROMK mod) | ROMK hit retest 0.0606
O=C(N/N=C/c1cccnc1)c1ccco1	none (no result: Rad51 HR inh, PKD1 kinase inh, ROMK mod)
CCOC(=O)/C=C1\SCC(=O)N1CC(=O)Nc1cccc(F)c1	none (no result: Rad51 HR inh)
Cc1cccc(N2C(=O)/C(=C\c3ccc(C(=O)O)cc3)c3ccccc3C2=O)c1	ROMK mod -6.37 | ROMK hit retest 0.0464
CCCCn1c(Oc2ccc(C(=O)OC)cc2)nc2c1c(=O)n(C)c(=O)n2C	ROMK mod -3.65 | ROMK hit retest 0.0605
Cc1cc(Cl)ccc1OCc1cn2cccnc2n1	ROMK mod 4.1 | ROMK hit retest inconclusive
CCCN(C(=O)CSc1nnnn1C)C1CCS(=O)(=O)C1 (stereo not given)	none | ROMK hit retest inactive
CN(C(=S)Nc1ccc(F)cc1)C1(c2ccccc2Cl)CCCCC1=O (stereo not given)	none (no result: ROMK mod) | ROMK hit retest inactive
O=C(NC(=S)N1CCCc2ccccc21)c1ccc([N+](=O)[O-])cc1	none (no result: KCC2 mod, ROMK mod)
CN(C)CCNC(=O)c1scc2c1CCCC2	none (no result: Rad51 HR inh, PKD1 kinase inh, ROMK mod) | ROMK hit retest inactive
O=C(O)/C=C\C(=O)NCc1cccnc1	none (no result: Rad51 HR inh)
CCOC(=O)N/N=C/c1c(F)c(F)c(F)c(F)c1F	ROMK mod 1.5 | ROMK hit retest inactive
N#C/C(=C/c1ccncc1)c1nc2ccccc2s1	ROMK mod -3.5 | ROMK hit retest 0.053
CC1(C)Cc2c(sc3nc(SCC(=O)NCc4ccco4)n(-c4ccccc4)c(=O)c23)CS1	none | ROMK hit retest 0.0554
CC(CCc1ccccc1)NC(=O)CN1CCN(c2ccccc2)CC1 (stereo not given)	ROMK mod -2.88 | ROMK hit retest 0.0614
Cc1cccc(Nc2nc3c(S(=O)(=O)c4ccccc4)nnn3c3ccccc23)c1	none | ROMK hit retest inactive
O=C(CN1CCN(c2ncccn2)CC1)N1CCCc2c1c(=O)oc1ccc(O)cc21	none
Cc1ccc(CNC(=O)CNS(=O)(=O)c2ccc3nc(C)sc3c2)cc1	none (no result: Rad51 HR inh)
O=C(O)CCN1C(=O)/C(=C\c2cccc(OCC(=O)Nc3ccc(Cl)cc3)c2)SC1=S	none (no result: PKD1 kinase inh, ROMK mod) | ROMK hit retest 0.053
Cc1ccc(C(=O)NC2CC3CCC(C2)N3Cc2ccco2)cc1 (stereo not given)	none (no result: ROMK mod)
O=C(Nc1ccc(Cl)cc1Cl)N1CCN(c2ncccn2)CC1	ROMK mod -3.8 | ROMK hit retest inactive
O=C(Nc1nc2ccc(S(=O)(=O)N3CCCCC3)cc2s1)c1cccnc1	none (no result: KCC2 mod)
Oc1[nH]c2ccccc2c1N=Nc1ccccc1	none (no result: PKD1 kinase inh, ROMK mod) | ROMK hit retest 0.0679
CCN(CC(=O)Nc1cccc(C(C)=O)c1)S(=O)(=O)c1ccc(C)cc1	none (no result: Rad51 HR inh)
CCOc1ccc(C2NC(=O)NC(C)=C2[N+](=O)[O-])cc1OC (stereo not given)	none (no result: PKD1 kinase inh)
CCC(=O)Nc1c(C)ccc2nsnc12	none (no result: ROMK mod)
Cc1ccc(NC(=O)CCNCc2ccco2)cc1S(=O)(=O)N(C)C	none (no result: Rad51 HR inh)
COc1ccc(NC(=O)/C(Cl)=C(/Cl)S(=O)(=O)Cc2ccc(C)cc2)cn1	ROMK mod -3.8 | ROMK hit retest inconclusive
Cn1cccc1/C=C1\SC(=S)N(NC(=O)c2ccccc2)C1=O	ROMK mod -2.7 | ROMK hit retest 0.06
Fc1ccccc1Cc1noc(CN(Cc2ccccn2)CC2CCCO2)n1 (stereo not given)	none (no result: Rad51 HR inh)
COc1cc(NC(=O)COc2ccc(-n3cnnn3)cc2)c(OC)cc1Cl	none (no result: ROMK mod) | ROMK hit retest inactive
COCCNC(=O)CN(C(=O)Cn1nnc2ccccc21)c1ccc(C)c(F)c1	none
CCn1c(C(=O)N2CCC(C(=O)N3CCN(c4ccccn4)CC3)CC2)cc2sccc21	none (no result: ROMK mod) | ROMK hit retest inactive
O=C(NCCCN1CCCC1=O)c1cccs1	none (no result: Rad51 HR inh, ROMK mod) | ROMK hit retest inactive
O=C1C=CC(=O)C(C2=C3C(=O)N(CCc4ccccc4)CC(=O)N3CCC2)=C1	ROMK mod -2.96 | ROMK hit retest 0.051
CN(Cc1ccc(Cl)cc1)C(=O)CCl	ROMK mod -4.66 (no result: Rad51 HR inh) | ROMK hit retest inconclusive
O=C(NCC1CCCO1)C(c1ccccn1)N(Cc1ccccc1Cl)C(=O)CN1C(=O)c2ccccc2S1(=O)=O (stereo not given)	none
CCCOc1ccc(/C=N\NC(=O)CCc2n[nH]c(=O)[nH]c2=O)cc1OC	ROMK mod 3.4 | ROMK hit retest inactive

Screens: PubChem BioAssay, several laboratories
